Test results as given in ChEMBL document CHEMBL4715835, “Lipidic synthetic alkaloids as SK3 channel modulators. Synthesis and biological evaluation of 2-substituted tetrahydropyridine derivatives with potential anti-metastatic activity” (Eur J Med Chem, 2020).
Activity calls are given as the source filed them. No cut-off for these calls is given here.

What was measured:
MDA-MB-435 [1] = assay: Toxicity in human MDA-MB-435 cells assessed as mortality at 1 uM measured after 24 hrs by MTT assay relative to control; type: cell-based; conditions: mda-mb-435, 24 h
How it was run: (§1)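 MTT viability assay: about 4 × 10⁴ MDA-MB-435s cells seeded in triplicate with the molecules (tested series 100 nM, 300 nM, 1 µM, 3 µM, 10 µM) and kept 24 h at 37 °C. Medium was then removed and cells incubated 45 min at 37 °C with tetrazolium salt, which viable cells reduce to formazan. Results given as % mortality.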

[2] = Toxicity in human MCF7 cells assessed as reduction in cell number after 48 hrs by Hoechst 33342 staining based assay
How it was run: (§2)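 4000 cells per well. Cells exposed 24 h after seeding to 6 concentrations ([…]) for 48 h. They were then fixed in cold 90% ethanol/5% acetic acid for 20 min and nuclei stained with Hoechst 33342. Plates imaged on a high-content reader. IC₅₀ calculated; normal diploid skin fibroblasts served as control cells.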

[3] = Toxicity in human Caco-2 cells assessed as reduction in cell number after 48 hrs by Hoechst 33342 staining based assay; how it was run: as §2
[4] = Toxicity in human NCI-H727 cells assessed as reduction in cell number after 48 hrs by Hoechst 33342 staining based assay; how it was run: as §2
[5] = Toxicity in human PC-3 cells assessed as reduction in cell number after 48 hrs by Hoechst 33342 staining based assay; how it was run: as §2
[6] = Toxicity in human Huh-7 cells assessed as reduction in cell number after 48 hrs by Hoechst 33342 staining based assay; how it was run: as §2
[7] = Toxicity in human skin fibroblasts assessed as reduction in cell number after 48 hrs by Hoechst 33342 staining based assay; type: tissue-based, Fibroblast; how it was run: as §2
[8] = Toxicity in human MDA-MB-231 cells assessed as reduction in cell number after 48 hrs by Hoechst 33342 staining based assay; how it was run: as §2
MDA-MB-435 [9] = assay: Toxicity in human MDA-MB-435 cells assessed as mortality at 3 uM measured after 24 hrs by MTT assay relative to control; type: cell-based; conditions: mda-mb-435, 24 h; how it was run: as §1
[10] = Toxicity in human HCT-116 cells assessed as reduction in cell number after 48 hrs by Hoechst 33342 staining based assay; how it was run: as §2
MDA-MB-435 [11] = assay: Toxicity in human MDA-MB-435 cells assessed as mortality at 10 uM measured after 24 hrs by MTT assay relative to control; type: cell-based; conditions: mda-mb-435, 24 h; how it was run: as §1
MDA-MB-435 [12] = assay: Effect on calcium influx in human MDA-MB-435 cells harboring siRNA and siOrai1 at 300 nM measured after 1 hr by Fura2-AM dye based fluorescence assay; type: functional, cell-based
How it was run: (§3)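 Constitutive Ca²⁺ entry in MDA-MB-435s shRD or shSK3 cells, measured 48 h after transfection with 30 nM siOrai1 or siCTL. Cells were treated 1 h with compound and loaded with Fura2-AM for 45 min at 37 °C. They were then resuspended in Ca²⁺-free solution for 20 s before 2 mM CaCl₂ was added. Emission read at 510 nm with 340/380 nm excitation. Steady-state signal normalized to control. Three experiments in triplicate.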

[13] = target: Small conductance calcium-activated potassium channel protein 3 (Homo sapiens) (UniProt Q9UGI6); assay: Inhibition of SK3 (unknown origin) expressed in HEK293 cells assessed as reduction in channel current at 2 uM with 0 mV holding potential measured within 10 secs by patch clamp electrophysiological method relative to control; type: cell-based; conditions: time 10.0 sec
Sequence of Small conductance calcium-activated potassium channel protein 3 (Homo sapiens) (Q9UGI6 whole entry): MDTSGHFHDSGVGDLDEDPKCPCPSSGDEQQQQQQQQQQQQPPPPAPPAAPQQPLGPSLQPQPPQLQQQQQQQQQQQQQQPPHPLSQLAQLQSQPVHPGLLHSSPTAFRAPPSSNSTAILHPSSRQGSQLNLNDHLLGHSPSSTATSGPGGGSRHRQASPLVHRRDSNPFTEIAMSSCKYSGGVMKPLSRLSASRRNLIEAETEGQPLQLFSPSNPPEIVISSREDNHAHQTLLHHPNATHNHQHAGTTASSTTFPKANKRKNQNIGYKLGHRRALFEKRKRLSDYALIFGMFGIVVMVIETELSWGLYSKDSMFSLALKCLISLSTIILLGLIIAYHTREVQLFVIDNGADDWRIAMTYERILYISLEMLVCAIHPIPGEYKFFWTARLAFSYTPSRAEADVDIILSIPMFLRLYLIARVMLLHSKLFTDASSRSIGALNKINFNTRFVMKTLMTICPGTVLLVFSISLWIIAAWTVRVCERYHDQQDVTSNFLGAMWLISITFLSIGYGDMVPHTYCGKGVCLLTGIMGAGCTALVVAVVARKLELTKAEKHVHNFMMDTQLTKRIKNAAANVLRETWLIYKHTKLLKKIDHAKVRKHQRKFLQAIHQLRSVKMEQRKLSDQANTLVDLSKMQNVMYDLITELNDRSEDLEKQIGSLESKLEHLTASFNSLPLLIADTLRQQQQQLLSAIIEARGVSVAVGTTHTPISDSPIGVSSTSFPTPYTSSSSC
How it was run: (§4)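 Patch clamp on HEK-293 cells stably expressing SK3 (lentiviral). Compound added acutely; DMSO/methanol was the vehicle, and runs with or without apamin. Ramp from −80 to +80 mV, holding at 0 mV, 500 ms ramps at 4 s intervals. Current analyzed at 0 mV to minimize chloride currents, followed as a time course. Pipette solution adjusted to pH 7.2 with KOH.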

MDA-MB-435 [14] = assay: Antimetastatic activity against human MDA-MB-435 cells assessed as reduction in cell migration at 100 to 300 nM after 24 hrs by crystal violet staining based assay relative to control; design: scale not given: the % may be the effect or the level left; conditions: dose 100-300 nM
[15] = target: Small conductance calcium-activated potassium channel protein 3 (Homo sapiens) (UniProt Q9UGI6); assay: Inhibition of SK3 (unknown origin) expressed in HEK293 cells assessed as reduction in channel current at 2 uM with 0 mV holding potential in presence of -apamin by patch clamp electrophysiological method; type: cell-based; how it was run: as §4
MDA-MB-435 [16] = assay: Antimetastatic activity against human MDA-MB-435 cells harboring shRNA assessed as reduction in cell migration at 100 to 300 nM after 24 hrs […]; type: functional, cell-based; conditions: dose 100-300 nM
MDA-MB-435 [17] = assay: Effect on calcium influx in human MDA-MB-435 cells harboring siRNA and siCTL at 300 nM measured after 1 hr by Fura2-AM dye based fluorescence assay; type: functional, cell-based; how it was run: as §3
MDA-MB-435 [18] = assay: Antimetastatic activity against human MDA-MB-435 cells assessed as reduction in cell migration at 1 uM after 24 hrs by […] relative to control; type: functional; design: scale not given: the % may be the effect or the level left
[19] = target: ORAI1/STIM1 (Homo sapiens) (UniProt Q96D31+Q13586); assay: Inhibition of STIM1/Orai1 (unknown origin) expressed in HEK293 cells assessed as reduction in Ca2+-release activated Ca2+ entry current at 2 uM by whole cell patch clamp electrophysiological method; type: cell-based
Sequence of ORAI1/STIM1 (Homo sapiens) (Q13586 23-685 partner limits assumed): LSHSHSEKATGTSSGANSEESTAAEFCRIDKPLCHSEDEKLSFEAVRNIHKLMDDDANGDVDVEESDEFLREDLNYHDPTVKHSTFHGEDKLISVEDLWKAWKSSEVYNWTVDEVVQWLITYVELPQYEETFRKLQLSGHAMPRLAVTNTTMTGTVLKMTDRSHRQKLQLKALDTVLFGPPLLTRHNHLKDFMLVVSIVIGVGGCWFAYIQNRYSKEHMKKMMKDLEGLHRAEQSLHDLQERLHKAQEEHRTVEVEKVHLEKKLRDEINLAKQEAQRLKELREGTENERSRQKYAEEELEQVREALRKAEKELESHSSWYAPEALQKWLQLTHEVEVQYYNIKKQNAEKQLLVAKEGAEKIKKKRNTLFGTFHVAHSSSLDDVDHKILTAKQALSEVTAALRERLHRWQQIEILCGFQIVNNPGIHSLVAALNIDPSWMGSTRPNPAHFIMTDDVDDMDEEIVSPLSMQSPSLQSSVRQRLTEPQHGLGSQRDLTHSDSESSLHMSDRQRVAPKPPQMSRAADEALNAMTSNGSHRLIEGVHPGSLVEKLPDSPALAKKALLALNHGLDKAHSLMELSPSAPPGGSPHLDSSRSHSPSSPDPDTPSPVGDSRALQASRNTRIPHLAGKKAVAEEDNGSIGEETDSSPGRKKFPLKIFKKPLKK
Sequence of ORAI1/STIM1 (Homo sapiens) (Q96D31 whole entry): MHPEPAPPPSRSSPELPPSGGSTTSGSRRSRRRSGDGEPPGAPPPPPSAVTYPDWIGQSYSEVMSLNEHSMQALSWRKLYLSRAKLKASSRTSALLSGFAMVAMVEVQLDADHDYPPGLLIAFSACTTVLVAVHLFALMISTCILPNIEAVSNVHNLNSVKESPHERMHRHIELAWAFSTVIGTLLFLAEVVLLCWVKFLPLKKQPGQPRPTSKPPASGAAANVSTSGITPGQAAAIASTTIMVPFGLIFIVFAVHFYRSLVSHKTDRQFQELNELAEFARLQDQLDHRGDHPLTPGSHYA

MDA-MB-435 [20] = assay: Inhibition of SK3/Orai1 in human MDA-MB-435 cells harboring SK3 shRNA assessed as reduction in Ca2+ influx at 300 nM measured after 1 hr by Fura2-AM dye based fluorescence assay relative to control; type: cell-based; how it was run: as §3
[21] = target: Small conductance calcium-activated potassium channel protein 3 (Homo sapiens) (UniProt Q9UGI6); assay: Inhibition of SK3 in human MDA-MB-435 cells harboring SK3 shRNA assessed as reduction in Ca2+ influx at 300 nM measured after 1 hr by Fura2-AM dye based fluorescence assay; type: cell-based; how it was run: as §3
[22] = target: Small conductance calcium-activated potassium channel protein 3 (Homo sapiens) (UniProt Q9UGI6); assay: Inhibition of SK3 (unknown origin) expressed in HEK293 cells assessed as reduction in channel current at 2 uM with 0 mV holding potential by patch clamp electrophysiological method; type: cell-based; how it was run: as §4
MDA-MB-435 [23] = assay: Inhibition of SK3/Orai1 in human MDA-MB-435 cells harboring SK3 shRNA assessed as reduction in Ca2+ influx at 1 uM measured after 1 hr by Fura2-AM dye based fluorescence assay; type: cell-based; how it was run: as §3
MDA-MB-435 [24] = assay: Effect on calcium influx in human MDA-MB-435 cells harboring siRNA and siOrai1 at 1 uM measured after 1 hr by Fura2-AM dye based fluorescence assay; type: functional, cell-based; how it was run: as §3
[25] = target: Small conductance calcium-activated potassium channel protein 3 (Homo sapiens) (UniProt Q9UGI6); assay: Inhibition of SK3 (unknown origin) expressed in HEK293 cells assessed as reduction in channel current at 10 uM with 0 mV holding potential measured within 100 secs by patch clamp electrophysiological method relative to control; type: cell-based; conditions: time 100.0 sec; how it was run: as §4
MDA-MB-435 [26] = assay: Antimetastatic activity against human MDA-MB-435 cells harboring SK3 shRNA assessed as reduction in cell migration after 24 hrs by […]; type: functional, cell-based
MDA-MB-435 [27] = assay: Antimetastatic activity against human MDA-MB-435 cells harboring shRNA assessed as reduction in cell migration at 0.3 to 3 uM after 24 hrs by […]; type: functional, cell-based; conditions: dose 0.3-3 µM
[28] = target: Small conductance calcium-activated potassium channel protein 3 (Homo sapiens) (UniProt Q9UGI6); assay: Inhibition of SK3 (unknown origin) expressed in HEK293 cells assessed as reduction in channel current at 10 uM with 0 mV holding potential in presence of -apamin by patch clamp electrophysiological method; type: cell-based; how it was run: as §4
[29] = target: Small conductance calcium-activated potassium channel protein 3 (Homo sapiens) (UniProt Q9UGI6); assay: Inhibition of SK3 (unknown origin) expressed in HEK293 cells assessed as reduction in channel current at 10 uM with 0 mV holding potential by patch clamp electrophysiological method; type: cell-based; how it was run: as §4
MDA-MB-435 [30] = assay: Antimetastatic activity against human MDA-MB-435 cells harboring shRNA assessed as reduction in cell migration at 3 uM after 24 hrs by […] relative to control; type: functional; design: scale not given: the % may be the effect or the level left
[31] = target: Small conductance calcium-activated potassium channel protein 3 (Homo sapiens) (UniProt Q9UGI6); assay: Inhibition of SK3 in human MDA-MB-435 cells harboring SK3 shRNA assessed as reduction in Ca2+ influx at 1 uM measured after 1 hr by Fura2-AM dye based fluorescence assay; type: cell-based; how it was run: as §3
MDA-MB-435 [32] = assay: Effect on calcium influx in human MDA-MB-435 cells harboring siRNA and siCTL at 1 uM measured after 1 hr by Fura2-AM dye based fluorescence assay; type: functional, cell-based; how it was run: as §3

Structure (SMILES)	mortality (MDA-MB-435 [1])	IC50 at 48 h [2]	IC50 at 48 h [3]	IC50 at 48 h [4]	IC50 at 48 h [5]	IC50 at 48 h [6]	IC50 at 48 h [7]	IC50 at 48 h [8]	mortality (MDA-MB-435 [9])	IC50 at 48 h [10]	mortality (MDA-MB-435 [11])	also measured
CCCCCCCC/C=C\CCCCCCC[C@H](O)C[C@@H]1C=CCCN1C	30%	18 µM	6 µM	> 25 µM	19 µM	24 µM	25 µM	14 µM	40%	15 µM		
CCCCCCCCCCCCCCCCCC(O)Cc1ccccn1 (stereo not drawn)	0%										0%	
CCCCCCCCCCCCCCCCC[C@H](O)C[C@@H]1C=CCCN1C	0%	> 25 µM	16 µM	> 25 µM	> 25 µM	> 25 µM	> 25 µM	> 25 µM		> 25 µM	0%	Activity (MDA-MB-435 [12]): inactive; inhibition [13]: 50%; Activity (MDA-MB-435 [14]): <=60%; inhibition [15]: Active; Activity (MDA-MB-435 [16]): inactive; Activity (MDA-MB-435 [17]): inactive; Activity (MDA-MB-435 [18]): <=60%; inhibition [19]: inactive; inhibition (MDA-MB-435 [20]): < 40%; inhibition [21]: inactive; inhibition [22]: 90%
CCCCCCCCCCCCCCCCC[C@@H](O)C[C@@H]1CCCCN1C	0%										35%	
CCCCCCCC/C=C\CCCCCCCC(O)Cc1ccccn1 (stereo not drawn)	20%								25%			
CCCCCCCC/C=C\CCCCCCC[C@@H](O)C[C@@H]1C=CCCN1C	30%	10 µM	8 µM	9 µM	7 µM	10 µM	9 µM	8 µM	80%	10 µM		
CCCCCCCCCCCCCCCCCCC[C@H](C[C@@H]1C=CCCN1C)OC(C)=O	0%	> 25 µM	17 µM	> 25 µM	> 25 µM	> 25 µM	> 25 µM	> 25 µM		> 25 µM	20%	
COc1cccc2c1C(=O)c1c(O)c3c(c(O)c1C2=O)C[C@@](O)(C(=O)CO)C[C@@H]3O[C@H]1C[C@H](N)[C@H](O)[C@H](C)O1 [DOXORUBICIN]			0.17 µM	0.66 µM	0.12 µM		0.03 µM			0.12 µM		
CCCCCCCCCCCCCCCCC[C@H](C[C@@H]1C=CCCN1C)OC(C)=O	5%	19 µM	9 µM	> 25 µM	15 µM	22 µM	18 µM	21 µM		16 µM	70%	
CCCCCCCCCCCCCCCCC[C@@H](C[C@@H]1C=CCCN1C)OC(C)=O	0%	> 25 µM	9 µM	> 25 µM	26 µM	> 25 µM	24 µM	22 µM		24 µM	20%	
CCCCCCCCCCCCCCCCCCCC(Cc1ccccn1)OC (stereo not drawn)	20%								20%			
CCCCCCCCCCCCCCCCCC(Cc1cccc[n+]1C)OC.Cc1ccc(S(=O)(=O)[O-])cc1 (stereo not drawn)	30%										80%	
CCCCCCCCCCCCCCCCCCC[C@H](O)C[C@@H]1C=CCCN1C	30%	> 25 µM	14 µM	> 25 µM	> 25 µM	> 25 µM	> 25 µM	> 25 µM	30%	> 25 µM		
CCCCCCCCCCCCCCCCCCCC(O)Cc1ccccn1 (stereo not drawn)	20%								20%			
CCCCCCCC/C=C\CCCCCCCC(Cc1ccccn1)OC (stereo not drawn)	20%								25%			
CCCCCCCCCCCCCCCCC[C@@H](O)C[C@@H]1C=CCCN1C	0%	> 25 µM	21 µM	> 25 µM	> 25 µM	> 25 µM	> 25 µM	> 25 µM		> 25 µM	80%	
CCCCCCCCCCCCCCCCCC(Cc1ccccn1)OC (stereo not drawn)	0%										0%	
CCCCCCCC/C=C\CCCCCCC[C@H](C[C@@H]1C=CCCN1C)OC(C)=O	0%	15 µM	9 µM	19 µM	8 µM	10 µM	13 µM	10 µM		9 µM	70%	inhibition (MDA-MB-435 [23]): Active; Activity (MDA-MB-435 [24]): inactive; inhibition [25]: 50%; Activity (MDA-MB-435 [26]): Dose-dependent effect; Activity (MDA-MB-435 [27]): inactive; inhibition [28]: Active; inhibition [29]: 70%; Activity (MDA-MB-435 [18]): 40%; Activity (MDA-MB-435 [30]): <=40%; inhibition [31]: inactive; Activity (MDA-MB-435 [32]): inactive
CCCCCCCCCCCCCCCCCCC[C@@H](O)C[C@@H]1C=CCCN1C	20%	> 25 µM	> 25 µM	> 25 µM	> 25 µM	> 25 µM	> 25 µM	> 25 µM	30%	> 25 µM		
